# From ChEMBL document CHEMBL3758103, “Anti-herpetic and anti-dengue activity of abietane ferruginol analogues synthesized from (+)-dehydroabietylamine” (Eur J Med Chem, 2016)
# The source made the active and inactive calls. The rule behind the calls is not given here.
# Key:
# [1] = Cytotoxicity against human U937 cells assessed as cell growth inhibition after 48 hrs by MTT assay; type: functional, cell-based; conditions: U-937, 48 h
# Procedure, shortened: (§1)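 MTT assay. Vero and HeLa cells plated at 2.0 × 10^4/well and preincubated 24 h; Jurkat and U937 plated at 3.0 × 10^4/well. Compounds were applied 48 h at 37 °C, 5% CO2, with 0.05% DMSO. Absorbance read at 570 nm and IC50 taken by linear regression. Values are the geometric mean of two experiments in quadruplicate.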
# Aspergillus terreus = test: Antifungal activity against Aspergillus terreus CDC 317 assessed as microbial growth inhibition by microdilution assay; type: functional, organism-based
# Procedure, shortened: (§2)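 Broth microdilution under CLSI M38-A with modifications, in duplicate, at final compound concentrations of 50–3.125 μg/mL. […] Values are the geometric mean of duplicate tests in three assays. Assay DMSO was 0.05%.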
# Candida albicans = test: Antifungal activity against Candida albicans […] assessed as microbial growth inhibition after 24 hrs by microdilution assay; type: functional, organism-based
# Procedure, shortened: (§3)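 Yeast microdilution by the AFST-EUCAST method at an inoculum of 1–5 × 10^5 CFU/mL, final compound concentrations 50–3.125 μg/mL, in duplicate. MIC is the lowest concentration giving 90% growth reduction after 24 h at 35 °C. Untreated inoculum served as negative control. Values are the geometric mean of duplicate tests in three assays.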
# Aspergillus flavus = test: Antifungal activity against Aspergillus flavus ATCC 204304 assessed as microbial growth inhibition by microdilution assay; type: functional, organism-based; procedure, shortened: as §2
# Candida parapsilosis = test: Antifungal activity against Candida parapsilosis ATCC 22019 assessed as microbial growth inhibition after 24 hrs by microdilution assay; type: functional, organism-based; procedure, shortened: as §3
# HeLa [2] = test: Cytotoxicity against human HeLa cells assessed as cell growth inhibition after 48 hrs by MTT assay; type: functional, cell-based; procedure, shortened: as §1
# Candida tropicalis = test: Antifungal activity against Candida tropicalis ATCC 200956 assessed as microbial growth inhibition after 24 hrs by microdilution assay; type: functional, organism-based; procedure, shortened: as §3
# Jurkat [3] = test: Cytotoxicity against human Jurkat cells assessed as cell growth inhibition after 48 hrs by MTT assay; type: functional, cell-based; procedure, shortened: as §1
# Aspergillus fumigatus = test: Antifungal activity against Aspergillus fumigatus ATCC 204305 assessed as microbial growth inhibition by microdilution assay; type: functional, organism-based; procedure, shortened: as §2
# Fusarium oxysporum = test: Antifungal activity against Fusarium oxysporum ATCC 48112 assessed as microbial growth inhibition after 48 hrs by microdilution assay; type: functional, organism-based; procedure, shortened: as §2
# Human alphaherpesvirus 2 [4] = test: Antiviral activity against HHV-2 VR-734-G infected in African green monkey Vero cells assessed as maximal non toxic concentration causing reduction of viral titer after 72 hrs by crystal violet staining assay; type: functional
# Procedure, shortened: (§4)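 End-point titration on Vero monolayers (2.0 × 10^4 cells/well, ≥80% confluent) with 10 TCID50 virus. Virus–compound mixtures (6.25–50 μg/mL) in DMEM/2% FBS with CMC (1% for HHV-1, 0.5% for HHV-2) were held 15 min at room temperature. Incubation was 48 h (HHV-1) or 72 h (HHV-2) at 37 °C, then formaldehyde/crystal violet staining and plaque counting. Read-out is the viral titer reduction factor. Two experiments in quadruplicate.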
# Human alphaherpesvirus 2 [5] = test: Antiviral activity against HHV-2 VR-734-G infected in African green monkey Vero cells assessed as reduction of viral titer at maximal non-toxic concentration after 72 hrs by crystal violet staining assay relative to control; type: functional; procedure, shortened: as §4
# Vero [6] = test: Cytotoxicity against African green monkey Vero cells assessed as inhibition of cell proliferation after 72 hrs; type: cell-based; conditions: Chlorocebus sabaeus
# Human alphaherpesvirus 1 [7] = test: Antiviral activity against HHV1 CDC Atlanta infected in African green monkey Vero cells assessed as reduction of viral titer at maximal non-toxic concentration after 48 hrs by crystal violet staining assay relative to control; type: functional; procedure, shortened: as §4
# Human alphaherpesvirus 2 [8] = test: Antiviral activity against HHV-2 VR-734-G infected in African green monkey Vero cells assessed as reduction in plaque formation administered post viral infection after 72 hrs by crystal violet staining technique; type: functional, organism-based; conditions: Human alphaherpesvirus 2, VR-734-G
# Procedure, shortened: (§5)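 Plaque reduction on Vero monolayers (2.5 × 10^4 cells/well) infected with 100 PFU/well. Pre-infection arm: virus–compound mixture added for 1 h at 37 °C, PBS wash, then CMC overlay. Post-infection arm: virus adsorbed 1 h, washed, then compound given in CMC. CMC was 1% for HHV-1, 0.75% for HHV-2 and 2% for DENV-2. Plates ran 72 h (HHV) or 8 days (DENV-2) before crystal violet staining. EC50 came from linear regression over ≥4 dilutions in quadruplicate.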
# Human alphaherpesvirus 1 [9] = test: Antiviral activity against HHV-1 CDC Atlanta infected in African green monkey Vero cells assessed as reduction in plaque formation administered post viral infection after 72 hrs by crystal violet staining technique; type: functional, organism-based; conditions: Human alphaherpesvirus 1, CDC Atlanta, Vero, 72 h; read-out: EC50; procedure, shortened: as §5
# Vero [10] = test: Cytotoxicity against African green monkey Vero cells assessed as cell growth inhibition after 48 hrs by MTT assay; type: cell-based; conditions: Chlorocebus sabaeus; procedure, shortened: as §1
# Jurkat [11] = test: Selectivity index, ratio of IC50 for African green monkey Vero cells to IC50 for human Jurkat cells; type: functional
# Procedure, shortened: (§6)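 SI calculated as Vero IC50 divided by HeLa, Jurkat or U937 IC50, all from the 48 h MTT assay.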
# HeLa [12] = test: Selectivity index, ratio of IC50 for African green monkey Vero cells to IC50 for human HeLa cells; type: functional; procedure, shortened: as §6
# Vero [13] = test: Selectivity index, ratio of IC50 for African green monkey Vero cells to IC50 for human U937 cells; type: functional; procedure, shortened: as §6
SMILES,IC50 [1] [µM],Activity (Aspergillus terreus),Activity (Candida albicans),Activity (Aspergillus flavus),Activity (Candida parapsilosis),IC50 (HeLa [2]) [µM],Activity (Candida tropicalis),IC50 (Jurkat [3]) [µM],Activity (Aspergillus fumigatus),Activity (Fusarium oxysporum),MNTD (Human alphaherpesvirus 2 [4]) [µM],fold change (FC) (Human alphaherpesvirus 2 [5]),IC50 (Vero [6]) [µM],fold change (FC) (Human alphaherpesvirus 1 [7]),EC50 (Human alphaherpesvirus 2 [8]) [µM],EC50 (Human alphaherpesvirus 1 [9]) [µM],IC50 (Vero [10]) [µM],Ratio IC50 (Jurkat [11]),Ratio IC50 (HeLa [12]),Ratio IC50 (Vero [13])
CC(=O)Oc1cc2c(cc1C(C)C)CC[C@H]1[C@](C)(CN3C(=O)c4ccccc4C3=O)CCC[C@]21C,> 50,inactive,inactive,inactive,inactive,> 50,inactive,> 50,inactive,inactive,,,,,,,,,,
Nc1nc2c(ncn2COCCO)c(=O)[nH]1 [ACYCLOVIR],,,,,,,,,,,6.7,1000,> 1700,10000,0.27,2.2,,,,
COc1cccc2c1C(=O)c1c(O)c3c(c(O)c1C2=O)C[C@@](O)(C(=O)CO)C[C@@H]3O[C@H]1C[C@H](N)[C@H](O)[C@H](C)O1 [DOXORUBICIN],0.077,,,,,0.834,,0.012,,,,,,,,,1.93,,,
CC(C)c1cc2c(cc1O)[C@@]1(C)CCC[C@@](C)(CN3C(=O)c4c(Cl)c(Cl)c(Cl)c(Cl)c4C3=O)[C@@H]1CC2,> 40,inactive,inactive,inactive,inactive,29,inactive,21.9,inactive,inactive,,,,,,,267,12.2,9.2,
CC(C)c1cc2c(cc1O)[C@@]1(C)CCC[C@@](C)(CN)[C@@H]1CC2,> 80,inactive,inactive,inactive,inactive,> 80,inactive,49.4,inactive,inactive,,,,,,,39.8,0.8,,
CC(=O)Oc1cc2c(cc1C(C)C)CC[C@H]1[C@](C)(CN3C(=O)c4c(Cl)c(Cl)c(Cl)c(Cl)c4C3=O)CCC[C@]21C,> 40,inactive,inactive,inactive,inactive,> 40,inactive,> 40,inactive,inactive,,,,,,,,,,
CC(=O)O[C@H]1C(=O)[C@@]2(C)[C@H]([C@H](OC(=O)c3ccccc3)[C@]3(O)C[C@H](OC(=O)[C@H](O)[C@@H](NC(=O)c4ccccc4)c4ccccc4)C(C)=C1C3(C)C)[C@]1(OC(C)=O)CO[C@@H]1C[C@@H]2O [PACLITAXEL],,,,,,0.099,,0.0005,,,,,,,,,0.65,,,
CC(=O)Oc1cc2c(cc1C(C)C)C(=O)C[C@H]1[C@](C)(CN3C(=O)c4c(Cl)c(Cl)c(Cl)c(Cl)c4C3=O)CCC[C@]21C,8.3,inactive,inactive,inactive,inactive,7.3,inactive,12.3,inactive,inactive,,,,,,,> 320,>26,>43.8,>38.5
Cc1ccc(S(=O)(=O)NC[C@]2(C)CCC[C@]3(C)c4cc(O)c(C(C)C)cc4CC[C@@H]23)cc1,36,inactive,inactive,inactive,inactive,> 50,inactive,30.9,inactive,inactive,,,,,,,82.5,2.7,,2.3
CC(=O)Oc1cc2c(cc1C(C)C)/C(=N\S(=O)(=O)c1ccc(C)cc1)C[C@H]1[C@](C)(CN3C(=O)c4c(Cl)c(Cl)c(Cl)c(Cl)c4C3=O)CCC[C@]21C,> 30,inactive,inactive,inactive,inactive,> 30,inactive,> 30,inactive,inactive,,,,,,,,,,
CC(C)c1cc2c(cc1O)[C@@]1(C)CCCC(C)(C)[C@@H]1CC2 [FERRUGINOL],21.3,inactive,inactive,inactive,inactive,64.9,inactive,48.2,inactive,inactive,,,,,,,90.4,1.9,1.4,4.2
